Data set [1] is described as follows: AUC infinity in CD-1 mouse at 1 mg/kg, iv administered as single dose measured up to 24 hrs. Type of data set: ADME, organism-based. The arrangement: route intravenous, dose 1 mg/kg, time <=24. The settings on record: in vivo. The method in brief: (§1)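 Male CD-1 mice, 6–8 weeks old, single dose by tail vein (1 mg/kg, 3% NMP/45% PEG300/12% ethanol/40% water) or oral gavage (5 mg/kg, 5% NMP/95% PEG300). Retro-orbital plasma sampled 0.083 (iv only) to 24 h, n=3/timepoint, and analysed by HPLC/MS/MS. Non-compartmental analysis. Half-life taken from the terminal phase using ≥3 non-zero points after Tmax.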

A short description of data set [2]: Ratio of drug concentration in CD-1 mouse brain to plasma at 5 mg/kg, po measured after 1 hr. It counts as ADME, organism-based. Put shortly: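 Male CD-1 mice dosed once iv (1 mg/kg) or by oral gavage (5 mg/kg). Brain and plasma collected 1 h post dose (n=3/timepoint). Drug levels by HPLC/MS/MS; brain/plasma ratio calculated from these levels.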
Data set [3] in a line: In vivo modulation of gamma secretase in transgenic J20 mouse overexpressing human APP assessed as reduction in plasma amyloid beta42 level at 50 mg/kg, po administered via gavage for 3 consecutive days and measured after 4 hrs post last dose on day 3 by meso scale discovery relative to control. Type of data set: functional. Also on record: scale not given: the % may be the effect or the level left. Conditions: time 3 day. Put shortly: (§2)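 Female J20 mice, 5–6 months old (n=5/dose), dosed orally at 25, 50 or 100 mg/kg or with vehicle (5% NMP/95% PEG300) for 3 consecutive days. Plasma was taken 4 h after the final dose. Aβ38/40/42 measured by Meso Scale multiplex immunoassay, with % reduction relative to vehicle. Mean ± SEM, ANOVA.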

Data set [4] is described as follows: Ratio of drug level in brain to plasma of transgenic J20 mouse overexpressing human APP at 50 mg/kg, po administered via gavage for 3 consecutive days and measured after 4 hrs post last dose on day 3 by HPLC-MS/MS analysis. Type of data set: ADME, organism-based. Conditions: 72 h, time 3 day. The method in brief:
(§3)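 Female J20 mice, 5–6 months old (n=5/dose), dosed by oral gavage once daily for 3 days in 5% NMP/95% PEG300 vehicle. Sacrificed 4 h after the day-3 dose. Plasma and brain drug levels measured by LC-MS/MS (LLOQ 1 ng/mL plasma, 5 ng/g brain). Ratio = brain level/plasma level.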

Data set [5] can be described thus: In vivo modulation of gamma secretase in transgenic J20 mouse overexpressing human APP assessed as reduction in plasma amyloid beta40 level at 100 mg/kg, po administered via gavage for 3 consecutive days and measured after 4 hrs post last dose on day 3 by meso scale discovery relative to control. Conditions: time 3 day. It counts as functional. The arrangement: scale not given: the % may be the effect or the level left. Put shortly: as §2

Data set [6] can be described thus: Tmax in CD-1 mouse at 1 mg/kg, iv administered as single dose measured up to 24 hrs. It counts as ADME, organism-based. The settings on record: in vivo. The method in brief: (§4)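 Male CD-1 mice, 6–8 weeks old, single tail-vein dose in 3% NMP/45% PEG300/12% ethanol/40% sterile water. Retro-orbital plasma (K3EDTA) taken at 0.083, 0.25, 0.5, 1, 2, 4, 8 and 24 h, n=3/timepoint, analysed by HPLC/MS/MS. Non-compartmental analysis (Model 201, uniform weighting); Tmax read directly from the data.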

Data set [7] in a line: Metabolic stability in human liver microsomes assessed as parent compound remaining at 1 uM incubated for 30 mins. It counts as ADME, Microsome. The settings on record: microsomes, 0.5 h, 1 µM. The method in brief: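 Test compound at 1 μM incubated 30 min with human, rat or mouse liver microsomes (1 mg/mL); parent remaining expressed as %.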
A general note: Liver microsomes are a subcellular fraction often used to study metabolism.

Data set [8] in a line: Drug level in plasma of transgenic J20 mouse overexpressing human APP at 100 mg/kg, po administered via gavage for 3 consecutive days and measured after 4 hrs post last dose on day 3 by HPLC-MS/MS analysis. Type of data set: ADME, organism-based. The settings on record: time 3 day. Put shortly: (§5)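 Female J20 mice, 5–6 months old, given 25, 50 or 100 mg/kg orally (5% NMP/95% PEG300) daily for 3 days, n=5/dose. Plasma and brain taken 4 h after the final dose and analysed by LC-MS/MS. LLOQ was 1 ng/mL in plasma and 5 ng/g in brain.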

The nature of data set [9]: Ratio of drug level in brain to plasma of transgenic J20 mouse overexpressing human APP at 25 mg/kg, po administered via gavage for 3 consecutive days and measured after 4 hrs post last dose on day 3 by HPLC-MS/MS analysis. It counts as ADME, organism-based. The settings on record: 72 h, time 3 day. Put shortly:
as §3

The nature of data set [10]: In vivo modulation of gamma secretase in transgenic J20 mouse overexpressing human APP assessed as reduction in plasma amyloid beta40 level at 50 mg/kg, po administered via gavage for 3 consecutive days and measured after 4 hrs post last dose on day 3 by meso scale discovery relative to control. Conditions: time 3 day. Type of data set: functional. Also on record: scale not given: the % may be the effect or the level left. Put shortly:
as §2

A further data set deals with Gamma-secretase. Description: Modulation of gamma secretase in human SH-SY5Y cells overexpressing wild type APP751 assessed as effect on amyloid beta42 level by meso scale discovery. Type of data set: cell-based.
The nature of data set [11]: Volume of distribution at steady state in CD-1 mouse at 1 mg/kg, iv administered as single dose measured up to 24 hrs. Conditions: in vivo. It counts as ADME, organism-based. Put shortly:
as §4

The nature of data set [12]: In vivo modulation of gamma secretase in transgenic J20 mouse overexpressing human APP assessed as reduction in plasma amyloid beta42 level at 100 mg/kg, po administered via gavage for 3 consecutive days and measured after 4 hrs post last dose on day 3 by meso scale discovery relative to control. Type of data set: functional. Also on record: scale not given: the % may be the effect or the level left. Conditions: time 3 day. The method in brief:
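Female J20 mice, 5–6 months old (n=5/dose), given vehicle (5% NMP/95% PEG300) or test article at 25, 50 or 100 mg/kg by oral gavage daily for 3 days. Sacrificed 4 h after final dose; plasma Aβ38/40/42 quantified by Meso Scale multiplex (SECTOR Imager 6000). Percent reduction versus vehicle; mean ± SEM, ANOVA.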

Data set [13] in a line: Apparent permeability from apical to basolateral membrane in MDCK-MDR1 cells. Conditions: dog. It counts as ADME, cell-based, Canis lupus familiaris. The method in brief: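 Apical-to-basolateral apparent permeability (×10⁻⁶ cm/s) measured across MDR1-MDCK cell monolayers.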
The next data set has as its target T1, Cytochrome P450 1A2 (Homo sapiens, UniProt P05177).
T1 sequence (P05177 whole entry): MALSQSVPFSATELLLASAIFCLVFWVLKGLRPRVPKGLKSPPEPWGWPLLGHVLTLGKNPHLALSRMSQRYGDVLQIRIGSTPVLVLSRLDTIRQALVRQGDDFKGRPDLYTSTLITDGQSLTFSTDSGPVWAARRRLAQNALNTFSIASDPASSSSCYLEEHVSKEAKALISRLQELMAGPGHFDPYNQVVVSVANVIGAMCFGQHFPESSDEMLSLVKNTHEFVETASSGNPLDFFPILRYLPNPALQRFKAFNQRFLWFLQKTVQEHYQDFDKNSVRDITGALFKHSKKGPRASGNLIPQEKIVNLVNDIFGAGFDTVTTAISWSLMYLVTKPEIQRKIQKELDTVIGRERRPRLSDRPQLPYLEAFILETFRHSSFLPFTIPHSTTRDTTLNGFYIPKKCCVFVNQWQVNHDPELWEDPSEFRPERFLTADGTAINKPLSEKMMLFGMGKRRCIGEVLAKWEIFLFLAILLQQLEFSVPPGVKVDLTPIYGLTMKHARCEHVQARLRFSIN
The experiment in a line: Inhibition of recombinant CYP1A2 (unknown origin) by fluorescence-based assay. It counts as ADME. The method in brief: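 Recombinant CYP isoforms (five tested) screened for inhibition in fluorescence-based assays; IC50 in μM.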

Data set [14] can be described thus: Cmax in CD-1 mouse at 5 mg/kg, po administered as single dose measured up to 24 hrs. Type of data set: ADME, organism-based. The arrangement: route oral, dose 5 mg/kg, time <=24. The settings on record: in vivo. Put shortly:
as §1

A short description of data set [15]: Drug level in brain of transgenic J20 mouse overexpressing human APP at 50 mg/kg, po administered via gavage for 3 consecutive days and measured after 4 hrs post last dose on day 3 by HPLC-MS/MS analysis. It counts as ADME, organism-based. The settings on record: time 3 day, read-out: Ct. Put shortly:
as §5

In general, AUC refers to concentration integrated over time. A word on the Tmax: it is the time at which the peak concentration occurs. For orientation: IC50 means the point on the concentration scale where inhibition reaches its midpoint. For orientation: Vdss means the apparent volume that relates the amount in the body to the concentration in plasma or blood. A word on the Cmax: it is the peak of the concentration-time curve. On to `CCn1nc2c(c1Nc1nc(-c3ccc(-n4cnc(C)c4)c(OC)n3)cs1)CCC2`, for which the AUC in data set [1] was 383 ng·h/mL. The BPR in data set [2] is on record as 0.4; in [4] it was 0.38; in data set [9], 0.37. Further, the Activity in [3] was determined as 40%; in data set [5] it was 68%; in data set [10], 31%; in data set [12], 76%. For the same compound, the Tmax in [6] was determined as 4.98 min. Besides, in data set [7], the Stabilty came out at 51%. Also, the results for the concentration at 72 h in data set [8] and in data set [15] were 726 ng/mL and 83 ng/g, respectively. Further, the results for the half-inhibitory concentration (IC50) at Gamma-secretase and at Cytochrome P450 1A2 were 19 nM and over 100000 nM, respectively. The compound also yielded a Vdss in data set [11] of 2.234 L/kg. Besides, in [13], the Papp is 29.6 10^-6 cm/s. In [14], this compound yielded a Cmax of 377 ng/mL.
As for `COc1nc(-c2csc(Nc3c4c(nn3CCF)CCCC4)n2)ccc1-n1cnc(C)c1`, the AUC in [1] is 288 ng·h/mL. In addition, the BPR is recorded as 0.68 in data set [2], 0.42 in [4] and 0.53 in data set [9]. The Activity in [3] was 48%; in data set [5] it was 46%; in data set [10], 36%; in data set [12], 55%. The Tmax in data set [6] amounted to 4.98 min. In addition, in [7], the Stabilty was determined as 100%. The values for the concentration at 72 h in [8] and in data set [15] were 183 ng/mL and 282 ng/g, respectively. Further, the IC50 on Gamma-secretase was 14 nM; on Cytochrome P450 1A2, over 100000 nM. In addition, the Vdss in data set [11] came to 2.826 L/kg. Besides, in data set [13], the Papp is 32.6 10^-6 cm/s. The compound further showed a Cmax in [14] of 167 ng/mL.
